From ChEMBL document CHEMBL1147062, “Therapeutic anticancer efficacy of a synthetic diazonamide analog in the absence of overt toxicity” (Proc Natl Acad Sci U S A, 2007)
The source made the active and inactive calls. No cut-off for these calls is given here.

What was measured:
Mus musculus [1] = experiment: Toxicity in NCR nu/nu mouse neutropenia model assessed as severe flaking of skin at 20 mg/kg, iv QD for 6 days; assay type: organism-based; set-up: dose 20 mg/kg, route intravenous; settings: in vivo, 144 h
In short: (§1)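 Non-tumor-bearing NCR nu/nu mice, four to five per group, got 20 mg/kg i.v. qd × 6 in cremaphor:ethanol/5% dextrose, or vehicle. They were weighed and observed daily and killed on day 8. Tail-vein blood and femoral marrow were lysed of erythrocytes, stained for Gr1 and analyzed by flow cytometry. Neutrophil counts were %Gr1hi × white cells per ml or per femur. Groups were compared with control by one-way ANOVA and Dunnett's test.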

Mus musculus [2] = experiment: Toxicity in human HCT116 cells xenografted NCR nu/nu mouse assessed as loss of body weight iv QD for 6 days; settings: in vivo, 144 h
HCT-116 [3] = experiment: Antitumor activity against human HCT116 cells xenografted into NCR nu/nu mouse at 5 mg/kg, ip dosed in q2-3dX6 schedule relative to control; assay type: functional; settings: route intraperitoneal
In short: (§2)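 NCR nu/nu mice given 7.5–10 × 10^6 tumor cells s.c. in the left flank. At ≈100–300 mm3 (5–10 days), mice were randomized into groups of 4–7. Compound was predissolved in 1:1 cremaphor:ethanol, then diluted into 5% dextrose. Dosed i.v. or i.p. in 0.2 ml on Monday, Wednesday and Friday for 2 weeks. Caliper measurements 2–3 times weekly; volume = (length × width2)/2.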

[4] = AUC in NCR nu/nu mouse plasma at 20 mg/kg, iv; assay type: ADME, organism-based; set-up: dose 20 mg/kg, route intravenous
In short: (§3)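 Each NCR nu/nu mouse got one i.v. bolus of 20 mg/kg in 0.2 ml of 1:1 cremaphor:ethanol (10%) diluted in 5% dextrose. At set times mice were killed by CO2 overdose and bled by cardiac puncture into sodium citrate. Plasma was spun 10 min at 8,000 × g and frozen at −80°C. LC-MS used an internal standard and a spiked blank murine plasma standard curve. Parameters came from noncompartmental analysis.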

[5] = Clearance in NCR nu/nu mouse plasma at 20 mg/kg, iv; assay type: ADME, organism-based; set-up: dose 20 mg/kg, route intravenous; in short: as §3
PC-3 [6] = experiment: Antitumor activity against human PC3 cells xenografted into NCR nu/nu mouse at 7.5 mg/kg, iv dosed in qdX6 schedule relative to control; assay type: functional
In short: (§4)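 Nude mice received 10^7 PC3 cells s.c. in the left flank and were randomized at ≈250 mm3 into groups of six to seven. Dosing was i.v. daily for 6 consecutive days, in 0.2 ml cremaphor:ethanol (1:1) diluted in 5% dextrose. Tumors were measured by calipers as (length × width2)/2, and weight was tracked alongside.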

PC-3 [7] = experiment: Antitumor activity against human PC3 cells xenografted into NCR nu/nu mouse at 20 mg/kg, iv dosed in qdX6 schedule relative to control; assay type: functional; in short: as §4
MDA-MB-435 [8] = experiment: Antitumor activity against human MDA-MB-435 cells xenografted into NCR nu/nu mouse at 20 mg/kg, ip dosed in q3-4dX4 schedule relative to control; assay type: functional; settings: route intraperitoneal
In short: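 NCR nu/nu mice bearing s.c. left-flank xenografts (7.5–10 × 10^6 cells) were randomized at ≈100–300 mm3 into groups of 4–7. Dosing was i.p. in 0.2 ml, with cremaphor:ethanol (1:1) stock diluted in 5% dextrose. Body weight and caliper tumor size were recorded 2–3 times per week; volume = (length × width2)/2.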

Mus musculus [9] = experiment: Toxicity in NCR nu/nu mouse assessed as loss of body weight at 2.5 mg/kg, iv for 6 days; assay type: organism-based; set-up: dose 2.5 mg/kg, route intravenous; settings: in vivo, 144 h
In short: (§5)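 Nude mice carried 10^7 PC3 cells s.c. in the left flank and were randomized into groups of six to seven when tumors reached ≈250 mm3. Mice were dosed at 20, 7.5 or 2.5 mg/kg for 6 consecutive days. Body weight was tracked against starting weight, including 2 days after the last dose.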

HCT-116 [10] = experiment: Antitumor activity against human HCT116 cells xenografted into NCR nu/nu mouse at 5 mg/kg, iv dosed in q2-3dX6 schedule relative to control; assay type: functional; in short: as §2
PC-3 [11] = experiment: Antitumor activity against human PC3 cells xenografted into NCR nu/nu mouse at 20 mg/kg, iv dosed in q2-3dX6 schedule relative to control; assay type: functional; in short: as §2
PC-3 [12] = experiment: Antitumor activity against human PC3 cells xenografted into NCR nu/nu mouse at 2.5 mg/kg, iv dosed in qdX6 schedule relative to control; assay type: functional; in short: as §4
PC-3 [13] = experiment: Induction of histone H3 phosphorylation in human PC3 cells xenografted into NCR nu/nu mouse at 20 mg/kg, iv; assay type: functional, organism-based; set-up: dose 20 mg/kg
In short: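 nu/nu mice carried 10^7 PC3 cells s.c. in the left flank. On day 8 they got one i.v. dose of 20 mg/kg or vehicle, two mice per group. Tumors were taken 12 h later, snap-frozen and homogenized in RIPA buffer with phosphatase and protease inhibitors. 100 µg protein was Western blotted for phospho-histone H3, with actin as control.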

Mus musculus [14] = experiment: Toxicity in NCR nu/nu mouse neutropenia model assessed as decrease in neutrophil count in peripheral blood at 20 mg/kg, iv QD for 6 days relative to control; assay type: organism-based; set-up: dose 20 mg/kg, route intravenous; settings: in vivo, 144 h; in short: as §1
Mus musculus [15] = experiment: Toxicity in human HCT116 cells xenografted NCR nu/nu mouse assessed as decrease in neutrophil count in peripheral blood at 20 mg/kg, iv QD for 6 days relative to control; assay type: organism-based, HCT-116; set-up: dose 20 mg/kg, route intravenous; settings: in vivo, 144 h
In short: (§6)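 NCR nu/nu mice received 10^7 HCT116 cells s.c. in the left flank 12 days before therapy. Dosing was i.v. qd × 6: 20 mg/kg in cremaphor:ethanol/5% dextrose, or 2 mg/kg vinblastine sulfate in 5% dextrose. Mice were weighed daily. On day 8, Gr1hi neutrophils in tail-vein blood and femoral marrow were counted by flow cytometry and compared with control by ANOVA and Dunnett's test.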

Mus musculus [16] = experiment: Volume of distribution in NCR nu/nu mouse plasma at 20 mg/kg, iv; assay type: ADME, organism-based; set-up: dose 20 mg/kg, route intravenous; settings: in vivo; in short: as §3
HCT-116 [17] = experiment: Antitumor activity against human HCT116 cells xenografted into NCR nu/nu mouse at 20 mg/kg, ip dosed in q2-3dX6 schedule relative to control; assay type: functional; settings: route intraperitoneal; in short: as §2
Mus musculus [18] = experiment: Toxicity in NCR nu/nu mouse neutropenia model assessed as loss of body weight at 20 mg/kg, iv QD for 6 days; assay type: organism-based; set-up: dose 20 mg/kg, route intravenous; settings: in vivo, 144 h; in short: as §1
Mus musculus [19] = experiment: Toxicity in NCR nu/nu mouse neutropenia model assessed as decrease in neutrophil count in bone marrow at 20 mg/kg, iv QD for 6 days relative to control; assay type: organism-based; set-up: dose 20 mg/kg, route intravenous; settings: in vivo, 144 h; in short: as §1
Mus musculus [20] = experiment: Toxicity in human HCT116 cells xenografted NCR nu/nu mouse assessed as decrease in neutrophil count in bone marrow at 2 mg/kg, iv QD for 6 days relative to control; assay type: organism-based, HCT-116; set-up: dose 2 mg/kg, route intravenous; settings: in vivo, 144 h; in short: as §6
[21] = Drug level in NCR nu/nu mouse plasma at 20 mg/kg, iv after 24 hrs; assay type: ADME, organism-based; set-up: dose 20 mg/kg, route intravenous; in short: as §3
Mus musculus [22] = experiment: Toxicity in NCR nu/nu mouse assessed as loss of body weight at 20 mg/kg, iv for 6 days; assay type: organism-based; set-up: dose 20 mg/kg, route intravenous; settings: in vivo, 144 h; in short: as §5
HCT-116 [23] = experiment: Antitumor activity against human HCT116 cells xenografted into NCR nu/nu mouse at 20 mg/kg, iv dosed in q2-3dX6 schedule relative to control; assay type: functional; in short: as §2
Mus musculus [24] = experiment: Toxicity in NCR nu/nu mouse assessed as loss of body weight at 7.5 mg/kg, iv for 6 days; assay type: organism-based; set-up: dose 7.5 mg/kg, route intravenous; settings: in vivo, 144 h; in short: as §5
Mus musculus [25] = experiment: Toxicity in human HCT116 cells xenografted NCR nu/nu mouse assessed as decrease in neutrophil count in peripheral blood at 2 mg/kg, iv QD for 6 days relative to control; assay type: organism-based, HCT-116; set-up: dose 2 mg/kg, route intravenous; settings: in vivo, 144 h; in short: as §6
Mus musculus [26] = experiment: Toxicity in human HCT116 cells xenografted NCR nu/nu mouse assessed as loss of body weight at 20 mg/kg, iv QD for 6 days; assay type: organism-based, HCT-116; set-up: dose 20 mg/kg, route intravenous; settings: in vivo, 144 h; in short: as §6
[27] = Terminal half life in NCR nu/nu mouse plasma at 20 mg/kg, iv; assay type: ADME, organism-based; set-up: dose 20 mg/kg, route intravenous; in short: as §3
Mus musculus [28] = experiment: Toxicity in human HCT116 cells xenografted NCR nu/nu mouse assessed as decrease in neutrophil count in bone marrow at 20 mg/kg, iv QD for 6 days relative to control; assay type: organism-based, HCT-116; set-up: dose 20 mg/kg, route intravenous; settings: in vivo, 144 h; in short: as §6
HCT-116 [29] = experiment: Antitumor activity against human HCT116 cells xenografted into NCR nu/nu mouse at 0.45 mg/kg, ip dosed in q2-3dX6 schedule relative to control; assay type: functional; settings: route intraperitoneal
MDA-MB-435 [30] = experiment: Antitumor activity against human MDA-MB-435 cells xenografted into NCR nu/nu mouse at 0.7 mg/kg, ip dosed in q3-4dX4 schedule relative to control; assay type: functional; settings: route intraperitoneal

Row | Structure (SMILES) | Activity (Mus musculus [1]) | Activity (Mus musculus [2]) | LCK (PC-3 [6]) | T/C (PC-3 [6]) [%] | LCK (PC-3 [7]) | T/C (PC-3 [7]) [%] | LCK (PC-3 [11]) | T/C (PC-3 [11]) [%] | T/C (PC-3 [12]) [%] | Activity (Mus musculus [14]) | Activity (Mus musculus [15]) | Activity (Mus musculus [18]) | Activity (Mus musculus [19]) | Activity (Mus musculus [20]) | Activity (Mus musculus [22]) | LCK (HCT-116 [23]) | T/C (HCT-116 [23]) [%] | Activity (Mus musculus [25]) | Activity (Mus musculus [26]) | Activity (Mus musculus [28]) | further results
1 | CC(C)[C@H](O)C(=O)N[C@@H]1C(=O)N[C@@H](C(C)C)c2nc3c(o2)C24c5ccc(cc5N[C@H]2Oc2ccc1cc24)-c1cccc2[nH]cc(c12)-c1cnc-3o1 (single isomer, unassigned) | Non-toxic | Non-toxic | 1.6 | 3.9 | 2.4 | 2.1 | 3.4 | 0.3 | 31.4 | Non-toxic | Non-toxic | Non-toxic | Non-toxic | Non-toxic | <= 5% | 1.8 | 0.2 | Non-toxic | Non-toxic | Non-toxic | LCK (HCT-116 [3]): 0.4; T/C (HCT-116 [3]): 41.9%; AUC [4]: 50200 ng·h/mL; clearance [5]: 0.146 mL/min; LCK (MDA-MB-435 [8]): 1; T/C (MDA-MB-435 [8]): 3.1%; Activity (Mus musculus [9]): <= 5%; LCK (HCT-116 [10]): 0.5; T/C (HCT-116 [10]): 26.5%; Activity (PC-3 [13]): Active; Vd (Mus musculus [16]): 62.7 mL; LCK (HCT-116 [17]): 1; T/C (HCT-116 [17]): 9.3%; concentration at 24 h [21]: 15 ng/mL; Activity (Mus musculus [24]): <= 5%; half-life [27]: 298 min
2 | CC(=O)O[C@H]1C(=O)[C@@]2(C)[C@H]([C@H](OC(=O)c3ccccc3)[C@]3(O)C[C@H](OC(=O)[C@H](O)[C@@H](NC(=O)c4ccccc4)c4ccccc4)C(C)=C1C3(C)C)[C@]1(OC(C)=O)CO[C@@H]1C[C@@H]2O [PACLITAXEL] | Toxic | Toxic | 1.5 | 6.1 | 3.8 | 0.6 | 3.4 | 0 | 49.2 | Toxic | Toxic | 20% | Toxic | Toxic | > 20% | 2.7 | 0.2 | Toxic | Toxic | Toxic | LCK (PC-3 [12]): 0.3; Activity (Mus musculus [24]): 13%
3 | CC[C@]1(O)C[C@@H]2CN(CCc3c([nH]c4ccccc34)[C@@](C(=O)OC)(c3cc4c(cc3OC)N(C)[C@H]3[C@@](O)(C(=O)OC)[C@H](OC(C)=O)[C@]5(CC)C=CCN6CC[C@]43[C@@H]65)C2)C1.O=S(=O)(O)O [VINBLASTINE SULFATE] |  | Toxic |  |  |  |  |  |  |  |  | Toxic |  |  | Toxic |  |  |  | Toxic | Toxic | Toxic | LCK (HCT-116 [29]): 0.2; T/C (HCT-116 [29]): 56%; LCK (MDA-MB-435 [30]): 0.2; T/C (MDA-MB-435 [30]): 41.1%
